Experimental data published in ChEMBL document CHEMBL4699638, “A Multipronged Approach Establishes Covalent Modification of β-Tubulin as the Mode of Action of Benzamide Anti-cancer Toxins” (J Med Chem, 2020).
Active and inactive are the calls of the source. No cut-off for these calls is given here.

Experiments:
[1] = Anticancer activity against mouse 319N1 cells assessed as reduction in cell viability measured after 72 hrs by celltiter-glo assay; type: functional, cell-based; conditions: 319N1, 72 h
How it was run: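 Cells seeded in duplicate at 10,000 per well in DMEM with 5% FBS and incubated overnight. Compounds were then added as a 10-point dose response. After 72 h, viability was read by CellTiter-Glo luminescence, with the reagent diluted 1:1 in PBS/1% Triton-X. Values were normalized to DMSO-treated cells and IC50 was derived from curve fitting.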

[2] = tested on: 518T2; assay: Binding affinity to beta-tubulin in mouse 518T2 cells at 0.1 to 50 uM measured after 1.5 hrs using Alexa Fluor 532 dye by copper-mediated click reaction based SDS PAGE analysis; type: cell-based; conditions: dose microM 0.1-50, time 1.5 hrs
How it was run: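 Competition assay in 518T2 cells (1 million per well, DMEM with 5% FBS). Test analogs in DMSO were dispensed first at 100 nM to 50 μM and the cells plated onto them. The next day, alkyne probe (5 μM) was added for 1.5 h at 37 °C. Lysis was in 1% SDS HEPES buffer, followed by a click reaction with fluorescent azide, SDS-PAGE, and EC50 from displacement of the p50 band.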

[3] = tested on: 518T2; assay: Binding affinity to beta-tubulin in mouse 518T2 cells at 0.05 to 50 uM measured after 1.5 hrs using Alexa Fluor 532 dye by copper-mediated click reaction based SDS PAGE analysis; type: cell-based; conditions: dose microM 0.05-50, time 1.5 hrs
How it was run: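 518T2 cells were plated at 1 million per well in DMEM with 5% FBS. The next day, alkyne probe in DMSO was added at 50 nM to 50 μM for 1.5 h at 37 °C in 5% CO2. Cells were washed, lysed in 1% SDS buffer (50 mM HEPES pH 7.4, 10 mM KCl, 2 mM MgCl2, benzonase), click-reacted with Alexa Fluor 532 azide and resolved by SDS-PAGE fluorescence.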

[4] = tested on: 518T2; assay: Binding affinity to beta-tubulin in mouse 518T2 cells measured after 1.5 hrs using diazo biotin azide dye by silver staining based based SDS PAGE analysis; type: cell-based
How it was run: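 518T2 cells were grown at large scale (100 mg protein per condition) and treated with covalent or non-covalent alkyne probe. Lysates were clicked to 100 μM diazo biotin azide, acetone-precipitated, resolubilized in 4% SDS/PBS, and captured on streptavidin beads for 1 h at 25 °C. Eluates were run on silver-stained SDS-PAGE or analyzed by nano-LC-MS/MS (Orbitrap, HCD). Peptide abundance was normalized to the non-covalent probe sample.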

[5] = target: Tubulin beta-3 chain (Homo sapiens) (UniProt Q13509); assay: Binding affinity to recombinant human C-terminal His-tagged beta3-tubulin expressed in insect cells assessed as reduction in microtubule growth measured up to 30 mins by microscopic analysis; conditions: dose microM 1-10, time min <=30
Sequence of Tubulin beta-3 chain (Homo sapiens) (Q13509 whole entry): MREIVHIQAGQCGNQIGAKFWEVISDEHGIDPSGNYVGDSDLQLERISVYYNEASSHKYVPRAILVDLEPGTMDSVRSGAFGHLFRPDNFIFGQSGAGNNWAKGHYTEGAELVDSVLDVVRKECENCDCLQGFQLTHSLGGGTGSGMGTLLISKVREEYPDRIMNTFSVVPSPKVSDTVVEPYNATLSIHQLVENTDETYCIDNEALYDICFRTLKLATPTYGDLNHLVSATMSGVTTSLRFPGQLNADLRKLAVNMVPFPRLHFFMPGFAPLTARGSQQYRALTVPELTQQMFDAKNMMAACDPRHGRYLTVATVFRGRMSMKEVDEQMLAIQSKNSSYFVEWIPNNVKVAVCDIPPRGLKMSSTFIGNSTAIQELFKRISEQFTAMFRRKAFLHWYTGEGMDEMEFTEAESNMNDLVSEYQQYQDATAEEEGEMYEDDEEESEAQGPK
How it was run: (§1)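 Human αβ-tubulin (TUBA1B plus TUBB3 with cleavable C-terminal His-tag) was expressed in Tni insect cells. It was purified by Ni-affinity, TEV cleavage and anion exchange, then kept in BRB80 with 50 μM GTP. Growth was measured by DIC time-lapse at 30 °C on GMPCPP seeds in 144 mM PIPES pH 6.9 buffer with 1 mM GTP and 4% DMSO, over about 30 min. Compound was tested at 1, 5 and 10 μM; growth rates were measured per microtubule over two trials.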

[6] = target: Tubulin beta-3 chain (Homo sapiens) (UniProt Q13509); assay: Binding affinity to recombinant human C-terminal His-tagged beta3-tubulin expressed in insect cells assessed as reduction in microtubule growth by measuring microtubule growth rate at 1 uM measured up to 30 mins by microscopic analysis (reference value: 0.83 micrometer/min); conditions: time min <=30; how it was run: as §1
[7] = target: Tubulin beta-3 chain (Homo sapiens) (UniProt Q13509); assay: Binding affinity to recombinant human C-terminal His-tagged beta3-tubulin expressed in insect cells assessed as reduction in microtubule growth by measuring microtubule growth rate at 10 uM measured up to 30 mins by microscopic analysis (reference value: 0.83 micrometer/min); conditions: time min <=30; how it was run: as §1
[8] = species: Bos taurus; assay: Binding affinity to bovine brain beta-tubulin assessed as reduction in microtubule growth at 0.5 uM measured up to 30 mins by microscopic analysis; type: tissue-based; conditions: time min <=30
How it was run: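 Microtubule growth from brain tubulin was imaged by time-lapse DIC microscopy at 30 °C on biotinylated GMPCPP seeds bound to neutravidin coverslips. Frames were taken every 50 ms and averaged in batches of 30; recordings ran about 30 min. Growth rates were quantified per microtubule.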

[9] = tested on: 518T2; assay: Binding affinity to beta-tubulin in mouse 518T2 cells measured after 1.5 hrs using Alexa Fluor 532 dye by copper-mediated click reaction based SDS PAGE analysis; type: cell-based
How it was run: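 Competition format in 518T2 murine SCLC cells, 1 million per well in DMEM with 5% FBS. Analogs in DMSO (100 nM to 50 μM) were dispensed first and cells plated onto them. Next day alkyne probe 24 (5 μM) was added for 1.5 h at 37 °C, 5% CO2. EC50 was taken from displacement of the 50 kDa band.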

[10] = tested on: 518T2; assay: Cell cycle arrest in mouse 518T2 cells assessed as increase in accumulation at G2/M-phase at 300 nM measured after 24 hrs by propidium iodide staining based flow cytometry; type: functional
How it was run: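 518T2 murine SCLC cells were exposed for 24 h to compound (300 nM) or DMSO vehicle. Cell cycle distribution was then read by flow cytometry.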

Compound | IC50 [1] [µM] | other results
COc1ccc(N2CCN(C(=O)c3ccc(Cl)c([N+](=O)[O-])c3)CC2)cc1 | 40.3 | 
O=C(c1ccc(Cl)c([N+](=O)[O-])c1)N1CCN(c2ccc(F)cc2F)CC1 | 24.7 | 
Cc1ccc(C)c(N2CCN(C(=O)c3ccc(Cl)c([N+](=O)[O-])c3)CC2)c1 | 1.04 | 
O=C(c1ccc(Cl)c([N+](=O)[O-])c1)N1CCN(c2ccc(F)cc2)CC1 | 21.1 | 
Cc1ccc(Cl)cc1N1CCN(C(=O)c2ccc(I)c([N+](=O)[O-])c2)CC1 |  | beta-tubulin binding (probe competition, active/inactive) [2]: Active
O=C(c1ccc(Cl)c([N+](=O)[O-])c1)N1CCN(c2cc(Cl)ccc2Cl)CC1 | 0.458 | 
CC[C@]1(O)C[C@H]2CN(CCc3c([nH]c4ccccc34)[C@@](C(=O)OC)(c3cc4c(cc3OC)N(C=O)[C@H]3[C@@](O)(C(=O)OC)[C@H](OC(C)=O)[C@]5(CC)C=CCN6CC[C@]43[C@@H]65)C2)C1 |  | beta-tubulin binding (probe competition, active/inactive) [2]: inactive
Cc1ccc(Cl)cc1N1CCN(C(=O)c2ccc(Cl)cc2[N+](=O)[O-])CC1 | 17 | 
Cc1ccc(N2CCN(C(=O)c3ccc(Cl)c([N+](=O)[O-])c3)CC2)c(C)c1 | 6.99 | 
C#CCOc1cccc(N2CCN(C(=O)c3ccc(C)c([N+](=O)[O-])c3)CC2)c1 | 13 | Activity [3]: inactive; Activity [4]: inactive
COc1cccc(N2CCN(C(=O)c3ccc(Cl)c([N+](=O)[O-])c3)CC2)c1 | 1.56 | beta-tubulin binding (probe competition, active/inactive) [2]: Active
Cc1ccc(Cl)cc1N1CCN(C(=O)c2cc(Cl)cc([N+](=O)[O-])c2)CC1 | 4.87 | 
COc1cc(OC)cc(N2CCN(C(=O)c3ccc(C=O)c([N+](=O)[O-])c3)CC2)c1 | 0.127 | Activity [5]: Dose-dependent effect; Activity [6]: 0.67 um/min; Activity [7]: 0.31 um/min; Activity [8]: Active
Cc1cccc(N2CCN(C(=O)c3ccc(Cl)c([N+](=O)[O-])c3)CC2)c1 | 1.42 | beta-tubulin binding (probe competition, active/inactive) [2]: Active
O=C(c1ccc(Cl)c([N+](=O)[O-])c1)N1CCN(c2ccccc2F)CC1 | 7.94 | 
COc1cc2c(c(OC)c1OC)-c1ccc(OC)c(=O)cc1[C@@H](NC(C)=O)CC2 |  | inhibition [9]: Dose-dependent effect; Activity [10]: Active
